Source: ChEMBL document CHEMBL4673214, “Synthesis and antibacterial bioactivities of cationic deacetyl linezolid amphiphiles” (Eur J Med Chem, 2018)

What was measured:
Staphylococcus aureus [1] = test: Antibacterial activity against Staphylococcus aureus ATCC 29213 assessed as reduction in bacterial growth incubated for 16 to 20 hrs by CLSI-based broth microdilution method; assay type: functional; conditions: time 16-20 hrs
Outline: (§1)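 Broth microdilution following CLSI, in cation-adjusted Mueller-Hinton broth. Inoculum from a 4-6 h culture (~10^8 CFU/mL), diluted to ~10^6 CFU/mL. Water stocks were serially diluted in MHB (256 to 0.5 µg/mL) and mixed 1:1 with the inoculum. Plates ran 16-20 h at 37 °C. MIC was read visually. Each concentration was tested in duplicate, and the experiment was repeated at least twice.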

Salmonella enterica = test: Antibacterial activity against Salmonella enterica ATCC 8387 assessed as reduction in bacterial growth incubated for 16 to 20 hrs by CLSI-based broth microdilution method; assay type: functional; conditions: time 16-20 hrs; outline: as §1
[2] = Solubility of the compound in water at room temperature; assay type: physicochemical; conditions: buffer
Enterococcus faecalis = test: Antibacterial activity against Enterococcus faecalis ATCC 29212 assessed as reduction in bacterial growth incubated 16 to 20 hrs by CLSI-based broth microdilution method; assay type: functional; conditions: time 16-20 hrs; outline: as §1
Escherichia coli = test: Antibacterial activity against Escherichia coli ATCC 25922 assessed as reduction in bacterial growth incubated 16 to 20 hrs by CLSI-based broth microdilution method; assay type: functional; conditions: time 16-20 hrs; outline: as §1
Klebsiella pneumoniae [3] = test: Antibacterial activity against carbapenem-resistant Klebsiella pneumoniae clinical isolate 3 assessed as reduction in bacterial growth incubated for 16 to 20 hrs by CLSI-based broth microdilution method; assay type: functional; conditions: time 16-20 hrs
Outline: (§2)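 Clinical isolates tested by broth microdilution in cation-adjusted Mueller-Hinton broth. Cultures grown 4-6 h (~10^8 CFU/mL) were diluted to ~10^6 CFU/mL and mixed 1:1 with compound serial dilutions made from 256 down to 0.5 µg/mL (pre-mixing). Plates held at 37 °C for 16-20 h, then read for growth. Each concentration run in duplicate, whole experiment at least twice.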

Klebsiella pneumoniae [4] = test: Antibacterial activity against carbapenem-resistant Klebsiella pneumoniae clinical isolate 6 assessed as reduction in bacterial growth incubated for 16 to 20 hrs by CLSI-based broth microdilution method; assay type: functional; conditions: time 16-20 hrs; outline: as §2
Klebsiella pneumoniae [5] = test: Antibacterial activity against carbapenem-resistant Klebsiella pneumoniae clinical isolate 8 assessed as reduction in bacterial growth incubated for 16 to 20 hrs by CLSI-based broth microdilution method; assay type: functional; conditions: time 16-20 hrs; outline: as §2
Klebsiella pneumoniae [6] = test: Antibacterial activity against carbapenem-resistant Klebsiella pneumoniae clinical isolate 7 assessed as reduction in bacterial growth incubated for 16 to 20 hrs by CLSI-based broth microdilution method; assay type: functional; conditions: time 16-20 hrs; outline: as §2
Staphylococcus aureus [7] = test: Antibacterial activity against methicillin-resistant Staphylococcus aureus clinical isolate 2 assessed as reduction in bacterial growth incubated for 16 to 20 hrs by CLSI-based broth microdilution method; assay type: functional; conditions: time 16-20 hrs; outline: as §2
Klebsiella pneumoniae [8] = test: Antibacterial activity against carbapenem-resistant Klebsiella pneumoniae clinical isolate 5 assessed as reduction in bacterial growth incubated for 16 to 20 hrs by CLSI-based broth microdilution method; assay type: functional; conditions: time 16-20 hrs; outline: as §2
Klebsiella pneumoniae [9] = test: Antibacterial activity against carbapenem-resistant Klebsiella pneumoniae clinical isolate 4 assessed as reduction in bacterial growth incubated for 16 to 20 hrs by CLSI-based broth microdilution method; assay type: functional; conditions: time 16-20 hrs; outline: as §2
Staphylococcus aureus [10] = test: Antibacterial activity against methicillin-resistant Staphylococcus aureus clinical isolate 10 assessed as reduction in bacterial growth incubated for 16 to 20 hrs by CLSI-based broth microdilution method; assay type: functional; conditions: time 16-20 hrs; outline: as §2
Klebsiella pneumoniae [11] = test: Antibacterial activity against carbapenem-resistant Klebsiella pneumoniae clinical isolate 10 assessed as reduction in bacterial growth incubated for 16 to 20 hrs by CLSI-based broth microdilution method; assay type: functional; conditions: time 16-20 hrs; outline: as §2
Staphylococcus aureus [12] = test: Antibacterial activity against methicillin-resistant Staphylococcus aureus clinical isolate 5 assessed as reduction in bacterial growth incubated for 16 to 20 hrs by CLSI-based broth microdilution method; assay type: functional; conditions: time 16-20 hrs; outline: as §2
Enterobacteriaceae [13] = test: Antibacterial activity against NDM1 producing carbapenem-resistant Enterobacteriaceae clinical isolate 3 assessed as reduction in bacterial growth incubated for 16 to 20 hrs by CLSI-based broth microdilution method; assay type: functional; conditions: time 16-20 hrs; outline: as §2
Enterobacteriaceae [14] = test: Antibacterial activity against NDM1 producing carbapenem-resistant Enterobacteriaceae clinical isolate 1 assessed as reduction in bacterial growth incubated for 16 to 20 hrs by CLSI-based broth microdilution method; assay type: functional; conditions: time 16-20 hrs; outline: as §2
Enterobacteriaceae [15] = test: Antibacterial activity against NDM1 producing carbapenem-resistant Enterobacteriaceae clinical isolate 8 assessed as reduction in bacterial growth incubated for 16 to 20 hrs by CLSI-based broth microdilution method; assay type: functional; conditions: time 16-20 hrs; outline: as §2
Staphylococcus aureus [16] = test: Antibacterial activity against methicillin-resistant Staphylococcus aureus clinical isolate 3 assessed as reduction in bacterial growth incubated for 16 to 20 hrs by CLSI-based broth microdilution method; assay type: functional; conditions: time 16-20 hrs; outline: as §2
Staphylococcus aureus [17] = test: Antibacterial activity against methicillin-resistant Staphylococcus aureus clinical isolate 6 assessed as reduction in bacterial growth incubated for 16 to 20 hrs by CLSI-based broth microdilution method; assay type: functional; conditions: time 16-20 hrs; outline: as §2
Enterobacteriaceae [18] = test: Antibacterial activity against NDM1 producing carbapenem-resistant Enterobacteriaceae clinical isolate 10 assessed as reduction in bacterial growth incubated for 16 to 20 hrs by CLSI-based broth microdilution method; assay type: functional; conditions: time 16-20 hrs; outline: as §2
Enterobacteriaceae [19] = test: Antibacterial activity against NDM1 producing carbapenem-resistant Enterobacteriaceae clinical isolate 9 assessed as reduction in bacterial growth incubated for 16 to 20 hrs by CLSI-based broth microdilution method; assay type: functional; conditions: time 16-20 hrs; outline: as §2
Klebsiella pneumoniae [20] = test: Antibacterial activity against carbapenem-resistant Klebsiella pneumoniae clinical isolate 9 assessed as reduction in bacterial growth incubated for 16 to 20 hrs by CLSI-based broth microdilution method; assay type: functional; conditions: time 16-20 hrs; outline: as §2
Klebsiella pneumoniae [21] = test: Antibacterial activity against carbapenem-resistant Klebsiella pneumoniae clinical isolate 1 assessed as reduction in bacterial growth incubated for 16 to 20 hrs by CLSI-based broth microdilution method; assay type: functional; conditions: time 16-20 hrs; outline: as §2
Klebsiella pneumoniae [22] = test: Antibacterial activity against carbapenem-resistant Klebsiella pneumoniae clinical isolate 2 assessed as reduction in bacterial growth incubated for 16 to 20 hrs by CLSI-based broth microdilution method; assay type: functional; conditions: time 16-20 hrs; outline: as §2
Staphylococcus aureus [23] = test: Antibacterial activity against methicillin-resistant Staphylococcus aureus clinical isolate 1 assessed as reduction in bacterial growth incubated for 16 to 20 hrs by CLSI-based broth microdilution method; assay type: functional; conditions: time 16-20 hrs; outline: as §2
Staphylococcus aureus [24] = test: Antibacterial activity against methicillin-resistant Staphylococcus aureus clinical isolate 8 assessed as reduction in bacterial growth incubated for 16 to 20 hrs by CLSI-based broth microdilution method; assay type: functional; conditions: time 16-20 hrs; outline: as §2
Enterobacteriaceae [25] = test: Antibacterial activity against NDM1 producing carbapenem-resistant Enterobacteriaceae clinical isolate 5 assessed as reduction in bacterial growth incubated for 16 to 20 hrs by CLSI-based broth microdilution method; assay type: functional; conditions: time 16-20 hrs; outline: as §2
Enterobacteriaceae [26] = test: Antibacterial activity against NDM1 producing carbapenem-resistant Enterobacteriaceae clinical isolate 6 assessed as reduction in bacterial growth incubated for 16 to 20 hrs by CLSI-based broth microdilution method; assay type: functional; conditions: time 16-20 hrs; outline: as §2
Staphylococcus aureus [27] = test: Antibacterial activity against methicillin-resistant Staphylococcus aureus clinical isolate 7 assessed as reduction in bacterial growth incubated for 16 to 20 hrs by CLSI-based broth microdilution method; assay type: functional; conditions: time 16-20 hrs; outline: as §2
Enterobacteriaceae [28] = test: Antibacterial activity against NDM1 producing carbapenem-resistant Enterobacteriaceae clinical isolate 4 assessed as reduction in bacterial growth incubated for 16 to 20 hrs by CLSI-based broth microdilution method; assay type: functional; conditions: time 16-20 hrs; outline: as §2
Enterobacteriaceae [29] = test: Antibacterial activity against NDM1 producing carbapenem-resistant Enterobacteriaceae clinical isolate 2 assessed as reduction in bacterial growth incubated for 16 to 20 hrs by CLSI-based broth microdilution method; assay type: functional; conditions: time 16-20 hrs; outline: as §2
Staphylococcus aureus [30] = test: Antibacterial activity against methicillin-resistant Staphylococcus aureus clinical isolate 9 assessed as reduction in bacterial growth incubated for 16 to 20 hrs by CLSI-based broth microdilution method; assay type: functional; conditions: time 16-20 hrs; outline: as §2
Staphylococcus aureus [31] = test: Antibacterial activity against methicillin-resistant Staphylococcus aureus clinical isolate 4 assessed as reduction in bacterial growth incubated for 16 to 20 hrs by CLSI-based broth microdilution method; assay type: functional; conditions: time 16-20 hrs; outline: as §2
Enterobacteriaceae [32] = test: Antibacterial activity against NDM1 producing carbapenem-resistant Enterobacteriaceae clinical isolate 7 assessed as reduction in bacterial growth incubated for 16 to 20 hrs by CLSI-based broth microdilution method; assay type: functional; conditions: time 16-20 hrs; outline: as §2

## CCCCCCCCCCCCCCCCCC[N+](C)(C)CC(=O)NC[C@H]1CN(c2ccc(N3CCOCC3)c(F)c2)C(=O)O1.[Cl-]
Staphylococcus aureus [1]
  MIC: 4 µg/mL
Salmonella enterica
  MIC: > 128 µg/mL
[2]
  solubility: Soluble
Enterococcus faecalis
  MIC: 16 µg/mL
Escherichia coli
  MIC: > 128 µg/mL

## CCCCCCCCN(C[C@H]1CN(c2ccc(N3CCOCC3)c(F)c2)C(=O)O1)C(=O)[C@@H](N)CCCN=C(N)N.Cl.Cl.Cl
Staphylococcus aureus [1]
  MIC: 16 µg/mL
Salmonella enterica
  MIC: > 128 µg/mL
[2]
  solubility: Soluble
Enterococcus faecalis
  MIC: 32 µg/mL
Escherichia coli
  MIC: > 128 µg/mL

## CCCCCCCCN(C[C@H]1CN(c2ccc(N3CCOCC3)c(F)c2)C(=O)O1)C(=O)[C@@H](N)CCCCN.Cl.Cl
Staphylococcus aureus [1]
  MIC: 32 µg/mL
Salmonella enterica
  MIC: 128 µg/mL
[2]
  solubility: Soluble
Enterococcus faecalis
  MIC: 64 µg/mL
Escherichia coli
  MIC: 128 µg/mL

## CCCCCCCN(C[C@H]1CN(c2ccc(N3CCOCC3)c(F)c2)C(=O)O1)C(=O)[C@@H](N)CCCN=C(N)N.Cl.Cl.Cl
Staphylococcus aureus [1]
  MIC: 64 µg/mL
Salmonella enterica
  MIC: > 128 µg/mL
[2]
  solubility: Soluble
Enterococcus faecalis
  MIC: 128 µg/mL
Escherichia coli
  MIC: 128 µg/mL

## CCCCCCCCCN(C[C@H]1CN(c2ccc(N3CCOCC3)c(F)c2)C(=O)O1)C(=O)[C@@H](N)CCCN=C(N)N.Cl.Cl.Cl
Staphylococcus aureus [1]
  MIC: 16 µg/mL
Salmonella enterica
  MIC: 64 µg/mL
[2]
  solubility: Soluble
Enterococcus faecalis
  MIC: 32 µg/mL
Escherichia coli
  MIC: 64 µg/mL

## CCCCCCCCCCCN(C[C@H]1CN(c2ccc(N3CCOCC3)c(F)c2)C(=O)O1)C(=O)[C@@H](N)CCCN=C(N)N.Cl.Cl.Cl
Klebsiella pneumoniae [3]
  MIC: 8 µg/mL
Staphylococcus aureus [1]
  MIC: 4 µg/mL
Klebsiella pneumoniae [4]
  MIC: 16 µg/mL
Klebsiella pneumoniae [5]
  MIC: 8 µg/mL
Klebsiella pneumoniae [6]
  MIC: 32 µg/mL
Staphylococcus aureus [7]
  MIC: 8 µg/mL
Klebsiella pneumoniae [8]
  MIC: 16 µg/mL
Klebsiella pneumoniae [9]
  MIC: 8 µg/mL
Staphylococcus aureus [10]
  MIC: 4 µg/mL
Klebsiella pneumoniae [11]
  MIC: 16 µg/mL
Staphylococcus aureus [12]
  MIC: 8 µg/mL
Enterobacteriaceae [13]
  MIC: 16 µg/mL
Enterobacteriaceae [14]
  MIC: > 64 µg/mL
Salmonella enterica
  MIC: 8 µg/mL
Enterobacteriaceae [15]
  MIC: 16 µg/mL
[2]
  solubility: Soluble
Enterococcus faecalis
  MIC: 8 µg/mL
Staphylococcus aureus [16]
  MIC: 4 µg/mL
Staphylococcus aureus [17]
  MIC: 4 µg/mL
Enterobacteriaceae [18]
  MIC: 8 µg/mL
Enterobacteriaceae [19]
  MIC: 16 µg/mL
Klebsiella pneumoniae [20]
  MIC: 8 µg/mL
Klebsiella pneumoniae [21]
  MIC: 16 µg/mL
Klebsiella pneumoniae [22]
  MIC: 16 µg/mL
Staphylococcus aureus [23]
  MIC: 2 µg/mL
Escherichia coli
  MIC: 8 µg/mL
Staphylococcus aureus [24]
  MIC: 4 µg/mL
Enterobacteriaceae [25]
  MIC: 16 µg/mL
Enterobacteriaceae [26]
  MIC: 16 µg/mL
Staphylococcus aureus [27]
  MIC: 4 µg/mL
Enterobacteriaceae [28]
  MIC: 64 µg/mL
Enterobacteriaceae [29]
  MIC: > 64 µg/mL
Staphylococcus aureus [30]
  MIC: 4 µg/mL
Staphylococcus aureus [31]
  MIC: 4 µg/mL
Enterobacteriaceae [32]
  MIC: 16 µg/mL

## CCCCCCCCC[N+](C)(C)CC(=O)NC[C@H]1CN(c2ccc(N3CCOCC3)c(F)c2)C(=O)O1.[Cl-]
Staphylococcus aureus [1]
  MIC: 8 µg/mL
Salmonella enterica
  MIC: 32 µg/mL
[2]
  solubility: Soluble
Enterococcus faecalis
  MIC: 16 µg/mL
Escherichia coli
  MIC: 32 µg/mL

## CCCCCCCCCCN(C[C@H]1CN(c2ccc(N3CCOCC3)c(F)c2)C(=O)O1)C(=O)[C@@H](N)CCCN=C(N)N.Cl.Cl.Cl
Staphylococcus aureus [1]
  MIC: 8 µg/mL
Salmonella enterica
  MIC: 32 µg/mL
[2]
  solubility: Soluble
Enterococcus faecalis
  MIC: 8 µg/mL
Escherichia coli
  MIC: 16 µg/mL
